# Reference: publication PMC8052299 (Biochemical pharmacology, 2021)
# Like-named read-outs stand apart in the source and are kept apart here.
# What was measured:
# HIV-1NL4.3 = assay: HIV replication assay in PBMCs; format: cell-based; conditions: for HIV replication suppressed: day 6
# [1] = Viability of uninfected PBMCs; format: cell-based, human; conditions: human, CC50, uninfected PBMCs, Viacount dye
# J-Lat 9.2 cells = assay: LRA-induced provirus expression; format: cell-based; conditions: for stimulation of GFP expression: J-Lat 9.2, data not shown; for GFP expression induced, % of cells: LRA only
# J-Lat 10.6 cells [2] = assay: LRA-induced provirus expression; format: cell-based
# OM-10.1 cells = assay: TNFα-induced provirus expression; format: cell-based; conditions: for EC50: 24 h, read-out: TNFα EC50, inhibition of provirus expression
# In short: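 OM-10.1 cells seeded at 200,000 cells/well and co-treated with 1 ng/mL TNFα plus test compound or 0.1% DMSO for 24 h. Cells were fixed, permeabilized, stained for intracellular p24Gag (KC57-RD1) and scored on live-gated cells by flow cytometry. EC50s were derived after normalizing to TNFα-only controls.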
# J-Lat 10.6 cells [3] = format: cell-based; conditions: for GFP expression 24 hours after washing, % of vehicle-treated control cells: washed, 24 h drug-free
# CDK9/cyclin T1 = CDK9/cyclin T1 (Homo sapiens, UniProt P50750); assay: CDK9 kinase activity assay; format: biochemical
# CDK9/cyclin T1, sequence (P50750 whole entry): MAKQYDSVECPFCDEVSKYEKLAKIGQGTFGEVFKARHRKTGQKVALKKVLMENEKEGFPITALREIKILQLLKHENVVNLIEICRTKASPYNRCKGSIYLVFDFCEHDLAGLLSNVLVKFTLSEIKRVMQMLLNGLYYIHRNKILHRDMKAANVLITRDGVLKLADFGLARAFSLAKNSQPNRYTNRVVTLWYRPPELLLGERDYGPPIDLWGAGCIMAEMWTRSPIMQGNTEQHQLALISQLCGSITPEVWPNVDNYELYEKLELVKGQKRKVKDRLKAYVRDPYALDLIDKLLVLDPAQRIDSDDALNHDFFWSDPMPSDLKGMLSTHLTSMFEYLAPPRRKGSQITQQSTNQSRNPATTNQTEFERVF
# CDK9/cyclin T1, sequence (O60563 whole entry partner): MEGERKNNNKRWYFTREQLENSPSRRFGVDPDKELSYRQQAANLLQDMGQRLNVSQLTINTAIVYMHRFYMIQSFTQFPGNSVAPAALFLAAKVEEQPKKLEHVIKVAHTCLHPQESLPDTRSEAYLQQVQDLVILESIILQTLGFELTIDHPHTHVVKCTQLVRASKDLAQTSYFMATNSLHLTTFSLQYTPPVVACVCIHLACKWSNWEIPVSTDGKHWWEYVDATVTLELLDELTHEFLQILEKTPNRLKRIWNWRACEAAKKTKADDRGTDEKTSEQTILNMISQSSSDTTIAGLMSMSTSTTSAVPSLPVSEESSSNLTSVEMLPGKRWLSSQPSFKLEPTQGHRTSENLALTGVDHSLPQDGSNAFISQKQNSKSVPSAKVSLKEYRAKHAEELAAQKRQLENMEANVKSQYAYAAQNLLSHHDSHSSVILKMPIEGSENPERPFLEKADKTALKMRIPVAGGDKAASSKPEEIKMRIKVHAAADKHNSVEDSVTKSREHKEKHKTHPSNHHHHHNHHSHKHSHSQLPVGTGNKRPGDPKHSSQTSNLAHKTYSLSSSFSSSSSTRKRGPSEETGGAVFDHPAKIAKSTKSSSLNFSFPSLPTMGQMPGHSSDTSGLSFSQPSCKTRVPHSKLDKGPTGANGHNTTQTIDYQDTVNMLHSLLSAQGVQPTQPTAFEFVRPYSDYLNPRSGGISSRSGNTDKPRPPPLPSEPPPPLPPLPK
# [4] = test system: Tat-dependent transactivation; assay: Tat-transactivated mCherry expression in JurTat cells; format: cell-based; conditions: for effect on ratio of mCherry:Dendra fluorescence: up to 30 μM
# In short: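 JurTat cells (Tat-Dendra plus HIV LTR-mCherry) were induced with 500 ng/mL doxycycline and seeded at 200,000 cells/well with test compound or 0.1% DMSO. After 24 h, Tat-Dendra and mCherry were measured by flow cytometry. Values are percent positive cells and mCherry:Dendra fluorescence ratio, expressed relative to 0.1% DMSO-treated cells.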
# class I and II HDAC = assay: Cellular HDAC activity assay; format: cell-based; conditions: for IC50: read-out: HDAC Inhibition IC50, Jurkat cells, 90 min, HDAC-Glo I/II
# PBMCs = assay: Viability of uninfected PBMCs; format: cell-based, human; conditions: 6 days; for CC50: Viacount dye; for toxicity: up to 30 μM
# Jurkat cells = assay: Jurkat cell viability, 24 h; format: cell-based; conditions: 30 μM
# [5] = test system: Tat-dependent transactivation; assay: HIV Tat-induced GFP expression in CEM-GXR cells; format: cell-based, HIV-1
# [6] = J-Lat 9.2, 24 h, read-out: Panobinostat EC50, inhibition of provirus expression
# [7] = J-Lat 9.2, 24 h, read-out: Prostratin EC50, inhibition of provirus expression
# [8] = J-Lat 9.2, 24 h, read-out: TNFα EC50, inhibition of provirus expression
# [9] = J-Lat 10.6, 24 h, read-out: HMBA EC50, inhibition of provirus expression
# [10] = J-Lat 10.6, 24 h, read-out: JQ1 EC50, inhibition of provirus expression
# [11] = J-Lat 10.6, 24 h, read-out: TNFα EC50, inhibition of provirus expression
# [12] = 15 μM, JurTat + 500 ng/mL Dox, 24 h
Compound,CC50 at 6 days [1] [µM],EC50 (J-Lat 9.2 cells; [6]) [µM],EC50 (J-Lat 9.2 cells; [7]) [µM],EC50 (J-Lat 9.2 cells; [8]) [µM],EC50 (J-Lat 10.6 cells [2]; [9]) [µM],EC50 (J-Lat 10.6 cells [2]; [10]) [µM],EC50 (J-Lat 10.6 cells [2]; [11]) [µM],EC50 (OM-10.1 cells) [µM],"GFP expression 24 hours after washing, % of vehicle-treated control cells (J-Lat 10.6 cells [3]; 10 μM for 21 days, J-Lat 10.6) [%]",IC50 (CDK9/cyclin T1) [µM],"HDAC activity inhibited (class I and II HDAC; 10 μM, Jurkat) [%]",IC50 (class I and II HDAC) [µM],other results
"O=c1cc(-c2ccc(O)cc2)oc2cc(O)cc(O)c12 [Apigenin, apigenin]",19.8 ± 6.5,4.1 ± 0.4,7.3 ± 1.1,5.6 ± 0.6,5.2 ± 0.8,7.2 ± 1.1,6.2 ± 0.3,4.1 ± 0.8,80.6 ± 80.5,0.21 ± 0.1,19.4 ± 5.4,47.2 ± 6.7,"Selectivity Index (CC50/EC50) (HIV-1NL4.3): 4.0; Dendra, % of fluorescence in cells treated with only Dox ([4]; 15 μM, JurTat): 39.9%; mCherry, % of fluorescence in cells treated with only Dox ([4]; 15 μM, JurTat): 13.7%; residual mCherry fluorescence as % of residual Dendra fluorescence ([4]; 15 μM, JurTat): 34.3%; Dendra expression, % of cells [4, 12]: 17.4 ± 6.5%; mCherry expression, % of cells [4, 12]: 1.8 ± 0.7%; EC50, mCherry:Dendra fluorescence ratio ([4]; JurTat + 500 ng/mL Dox, 24 h): 14.5 ± 1.5 µM"
"COc1cc(F)ccc1-c1ncnc(Nc2cccc(C[S@](C)(=N)=O)c2)n1 [Atuveciclib, atuveciclib, reference compound]",24.7 ± 4.9,3.6 ± 0.8,1.8 ± 0.1,1.7 ± 0.2,1.8 ± 0.1,2.4 ± 0.2,4.3 ± 0.2,1.8 ± 0.09,53.0 ± 0.8,,11.3 ± 12.9,> 90,"CC50 (PBMCs): 24.4 ± 1.5 µM; viability reduced vs 0.1% DMSO (Jurkat cells): 61.3 ± 2.6%; GFP expression 11 days following wash-out (J-Lat 10.6 cells [3]; 10 μM for 21 days, J-Lat 10.6): returned to those of untreated controls; GFP expression before wash-out, % of untreated cells (J-Lat 10.6 cells [3]; 10 μM, 21 days, J-Lat 10.6): 3.4 ± 0.7%; spontaneous GFP production abolished (J-Lat 10.6 cells [3]; 10 μM, after 9 days, J-Lat 10.6): > 95%; duration of reinforced latency following withdrawal in vitro (J-Lat 10.6 cells [3]; J-Lat 10.6, after 21 days' treatment): 9 days; HDAC activity inhibited (class I and II HDAC; 90 μM, Jurkat): 29.7 ± 14.3%"
"O=c1cc(-c2ccccc2)oc2cc(O)cc(O)c12 [Chrysin, chrysin]",> 30,2.8 ± 0.4,4.3 ± 1.2,4 ± 0.4,6.7 ± 1.4,7.7 ± 1.5,6.3 ± 0.7,4.7 ± 0.3,70.9 ± 65.6,0.021 ± 0.01,37.9 ± 7.7,24 ± 4.8,"Selectivity Index (CC50/EC50) (HIV-1NL4.3): > 3.3; toxicity (PBMCs): no toxicity was observed; provirus expression inhibited (J-Lat 9.2 cells; 3 μM, J-Lat 9.2, 10 ng/mL TNFα): 22.5 ± 24.9%; provirus expression inhibited (J-Lat 9.2 cells; 10 μM, J-Lat 9.2, 10 ng/mL TNFα): 88.3 ± 8.8%"
"CC(=O)NCCCCCCNC(C)=O [HMBA, reference compound]",,,,,,,,,,,,,"stimulation of GFP expression (J-Lat 9.2 cells): did not stimulate GFP expression; GFP production, % of cells (J-Lat 10.6 cells [2]; J-Lat 10.6, 10 mM, LRA only): 34.6 ± 1.4%"
"Cc1sc2c(c1C)C(c1ccc(Cl)cc1)=N[C@@H](CC(=O)OC(C)(C)C)c1nnc(C)n1-2 [JQ1, reference compound]",,,,,,,,,,,,,"stimulation of GFP expression (J-Lat 9.2 cells): did not stimulate GFP expression; GFP production, % of cells (J-Lat 10.6 cells [2]; J-Lat 10.6, 10 μM, LRA only): 35.9 ± 2.0%"
"O=c1cc(-c2ccc(O)c(O)c2)oc2cc(O[C@@H]3O[C@H](CO)[C@@H](O)[C@H](O)[C@H]3O)cc(O)c12 [L7G, luteolin-7-glucoside]",,,,,,,,,,,,> 90,"HIV replication suppressed (HIV-1NL4.3; 1 μM): 26.3 ± 24.8%; HIV replication suppressed (HIV-1NL4.3; 10 μM): 77.3 ± 32.7%; CC50 (PBMCs): 18.3 ± 2.5 µM; EC50 (J-Lat 9.2 cells; read-out: Panobinostat EC50, inhibition of provirus expression, J-Lat 9.2, 0.1 μM panobinostat, 24 h, GFP): 4.3 ± 0.4 µM; EC50 (J-Lat 9.2 cells; read-out: Prostratin EC50, inhibition of provirus expression, J-Lat 9.2, 10 μM prostratin, 24 h, GFP): 17.3 ± 2.2 µM; EC50 (J-Lat 9.2 cells; read-out: TNFα EC50, inhibition of provirus expression, J-Lat 9.2, 10 ng/mL TNFα, 24 h, GFP): 4.5 ± 0.6 µM; EC50 (J-Lat 10.6 cells [2]; read-out: HMBA EC50, inhibition of provirus expression, J-Lat 10.6, 10 mM HMBA, 24 h, GFP): 10.1 ± 3.5 µM; EC50 (J-Lat 10.6 cells [2]; read-out: JQ1 EC50, inhibition of provirus expression, J-Lat 10.6, 10 μM JQ1, 24 h, GFP): 16.4 ± 3.3 µM; EC50 (J-Lat 10.6 cells [2]; read-out: TNFα EC50, inhibition of provirus expression, J-Lat 10.6, 10 ng/mL TNFα, 24 h, GFP): 11.9 ± 0.5 µM; EC50 (OM-10.1 cells; OM-10.1, 1 ng/mL TNFα, p24Gag): 10.3 ± 1.2 µM; spontaneous latency reversal (J-Lat 10.6 cells [3]; 10 μM, 21 days, J-Lat 10.6): highly variable, but not inhibited; CDK9 IC50 fold higher than aglycone analogue luteolin (CDK9/cyclin T1): 96 fold; IC50 (CDK9/cyclin T1; read-out: CDK9 inhibition IC50, purified CDK9/cyclin T1, 10 μM ATP, ADP-Glo): 6.9 ± 3.9 µM; EC50 ([5]; read-out: Tat-dependent transactivation EC50, pCMV-Tat-transfected CEM-GXR cells, GFP, 24 h): > 30 µM; inhibition of Tat-induced GFP expression ([5]; up to 30 μM, CEM-GXR): unable to inhibit GFP expression; effect on ratio of mCherry:Dendra fluorescence ([4]; JurTat): neither naringenin nor L7G substantially affected the ratio"
"O=c1cc(-c2ccc(O)c(O)c2)oc2cc(O)cc(O)c12 [Luteolin, luteolin]",13.9 ± 5.9,6.8 ± 0.8,20.6 ± 2.6,7.6 ± 0.6,26.5 ± 5.8,15.4 ± 1.5,13.6 ± 0.8,10.3 ± 0.6,79.9 ± 26.6,0.072 ± 0.03,10.1 ± 1.6,> 90,"Selectivity Index (CC50/EC50) (HIV-1NL4.3): 1.1; EC50, mCherry:Dendra fluorescence ratio ([4]; JurTat + 500 ng/mL Dox, 24 h): 9.5 ± 1.5 µM; HDAC activity inhibited (class I and II HDAC; 100 μM, Jurkat): 42.6 ± 9.5%"
"O=C1C[C@@H](c2ccc(O)cc2)Oc2cc(O)cc(O)c21 [Naringenin, naringenin, reference compound]",> 30,> 30,> 30,> 30,> 30,> 30,> 30,> 30,,> 30,,88.7 ± 32.1,"antiviral activity (HIV-1NL4.3; up to 30 μM): no antiviral activity was observed; toxicity (PBMCs): No toxicity was observed; inhibition of LRA-induced provirus expression (J-Lat 10.6 cells [2]; J-Lat 10.6, TNFα, JQ1, HMBA): did not inhibit any LRA-induced provirus expression; inhibition of TNFα-induced provirus expression (OM-10.1 cells; OM-10.1, 1 ng/mL TNFα): no inhibition was observed; effect on ratio of mCherry:Dendra fluorescence ([4]; JurTat): neither naringenin nor L7G substantially affected the ratio"
"Cc1[nH]c2ccccc2c1CCNCc1ccc(/C=C/C(=O)NO)cc1 [panobinostat, reference compound]",,,,,,,,,,,,,"GFP expression induced, % of cells (J-Lat 9.2 cells; J-Lat 9.2, 0.1 μM, 24 h): 10.8 ± 1.4%; cellular HDAC activity reduced (class I and II HDAC; 0.1 μM, Jurkat): 88.0 ± 10.9%"
"CC(=O)O[C@@]12C[C@@H](C)[C@@]3(O)[C@@H](C=C(CO)C[C@]4(O)C(=O)C(C)=C[C@@H]34)[C@@H]1C2(C)C [prostratin, reference compound]",,,,,,,,,,,,,"GFP expression induced, % of cells (J-Lat 9.2 cells; J-Lat 9.2, 10 μM, 24 h): 10.7 ± 2.7%"
TNFα,,,,,,,,,,,,,"GFP expression induced, % of cells (J-Lat 9.2 cells; J-Lat 9.2, 10 ng/mL, 24 h): 10.4 ± 1.7%; GFP-positive cells induced (J-Lat 10.6 cells [2]; J-Lat 10.6, 10 ng/mL, 24 h, LRA only): 80.3 ± 2.6%; p24Gag production induced, % of live-gated cells (OM-10.1 cells; OM-10.1, 1 ng/mL): 90.6 ± 4.0%"
